One data set can be described thus: Metabolic stability. In kind it is in vitro ADME. Particulars: rat, plasma.
For data set [1], the target named is bradykinin receptors (BRs). Nature of the data set: Radioligand competition assay using [3H]BK in rat brain membranes. Particulars: for BR, [3H]BK Log[IC50] / IC50 / BR, [3H]BK IC50: rat brain membranes, pH 6.8, [3H]BK; for BR, [3H]BK Log[IC50]: logarithmic value (negative); for IC50: read-out: BR, [3H]BK IC50. Format: binding. In outline:
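Competitive binding against [3H]BK in rat brain membranes at pH 6.8. Non-specific binding was defined with 10 μM kallidin. Data came from at least two independent experiments run in duplicate. IC50 was derived by nonlinear least-squares regression and also reported as a logarithmic value.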
(In general: In a radioligand displacement assay an active substance lowers the binding of a labelled ligand.)

Positions of bridges follow the written chain, without caps; N, C: chain ends. Non-standard residues stand in square brackets, D forms with d. Residues, ends and D or L forms follow the SMILES beside them. Nle = CCCC[C@H](N)C(=O)O

As usually defined, the half-life is the time needed for the level to fall by half in the phase considered. The low end stands for fast loss, the high end for slow loss. Compound `CCCC[C@H](NC(=O)[C@H](CCCCN)NC(=O)[C@@H]1CCCN1C(=O)[C@H](CCCCN)NC(=O)[C@@H](N)CCCC)C(=O)N[C@@H](CCCCN)C(=O)O` [ligand 1, H-Nle-Lys-Pro-Lys-Nle-Lys-OH] (H-[Nle]KPK[Nle]K-OH) had a half-life in the data set “Metabolic stability” below 1 h.

A word on the IC50: it is the concentration that inhibits the measured activity by half. Turning to “c^N,6[Lys-Leu-Arg-Ile-Arg-Glu]-Lys-OH (KLRIREK-OH; lactam N-6; SMILES CC[C@H](C)[C@@H]1NC(=O)[C@H](CCCNC(=N)N)NC(=O)[C@H](CC(C)C)NC(=O)[C@H](CCCCN)NC(=O)CC[C@@H](C(=O)N[C@@H](CCCCN)C(=O)O)NC(=O)[C@H](CCCNC(=N)N)NC1=O) [ligand 6]”, in data set [1], the “BR, [3H]BK Log[IC50]” value is −6.52+0.15 and the IC50 turned out to be 302 nM. For `CC[C@H](C)[C@@H]1NC(=O)[C@H](CCCNC(=N)N)NC(=O)[C@H](CC(C)C)NC(=O)[C@H](Cc2ccccc2)NC(=O)CC[C@@H](C(=O)N[C@@H](CCCCN)C(=O)O)NC(=O)[C@H](CCCNC(=N)N)NC1=O` [ligand 5, c^N,6[Phe-Leu-Arg-Ile-Arg-Glu]-Lys-OH] (FLRIREK-OH; lactam N-6 (inferred)), the half-life in the data set “Metabolic stability” was above 5 h. Take “c^N,5[Leu-Arg-Ile-Arg-Glu]-Lys-OH (LRIREK-OH; lactam N-5; SMILES CC[C@H](C)[C@@H]1NC(=O)[C@H](CCCNC(=N)N)NC(=O)[C@H](CC(C)C)NC(=O)CC[C@@H](C(=O)N[C@@H](CCCCN)C(=O)O)NC(=O)[C@H](CCCNC(=N)N)NC1=O) [ligand 7]”: in data set [1], the “BR, [3H]BK Log[IC50]” value is given as −5.82+0.09 and the IC50 was 1510 nM. The “reduction of affinity at the BRs (fold)” value in data set [1] (compared with linear ligand 4) is reported as 22 fold. On to “H-c^1,5(-cisCH=CH-)[Ala-Lys-Pro-Lys-Ala]-Lys-OH (AKPKA; not fully specified; cis-CH=CH- dicarba bridge 1,5; C-terminal Lys; printed: Ala-Lys-Pro-Lys-Ala) [ligand 2]”, for which, in data set [1], the “BR, [3H]BK IC50” value is reported as “no competition”.

In the case of “H-c^1,5(-CH2CH2-)[Ala-Lys-Pro-Lys-Ala]-Lys-OH (AKPKA; not fully specified; -CH2CH2- dicarba bridge 1,5; C-terminal Lys; printed: Ala-Lys-Pro-Lys-Ala) [ligand 3]”, the “BR, [3H]BK IC50” value in data set [1] was “no competition”.

The values above are taken from publication PMC5159310 (Bioorganic & medicinal chemistry letters, 2016).
